Assays:
Format in all cases: functional
NCI/ADR-RES = test: Growth inhibition of human NCI/ADR-RES cells assessed as cell growth at 1 uM incubated for 48 hrs by sulforhodamine B assay relative to control; settings: read-out: Activity
MDA-MB-435 = test: Growth inhibition of human MDA-MB-435 cells assessed as cell growth at 0.1 uM incubated for 48 hrs by sulforhodamine B assay relative to control; settings: read-out: Activity
SN12C [1] = test: Growth inhibition of human SN12C cells assessed as cell growth at 100 uM incubated for 48 hrs by sulforhodamine B assay relative to control; settings: read-out: Activity
SF-539 [2] = test: Growth inhibition of human SF-539 cells assessed as cell growth at 0.01 uM incubated for 48 hrs by sulforhodamine B assay relative to control; settings: read-out: Activity
A498 [3] = test: Growth inhibition of human A498 cells assessed as cell growth at 0.01 uM incubated for 48 hrs by sulforhodamine B assay relative to control; settings: read-out: Activity
Method in brief: (§1)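 NCI Developmental Therapeutics Program NCI60 panel. Compounds that were active in the 10 µM one-dose screen went on to dose–response testing. Growth at each concentration is expressed relative to untreated control (100%). GI50 (concentration giving 50% of maximal inhibition of proliferation) and TGI (concentration giving total growth inhibition) were derived from the curves.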

SNB-19 = test: Growth inhibition of human SNB-19 cells assessed as cell growth at 1 uM incubated for 48 hrs by sulforhodamine B assay relative to control; settings: read-out: Activity
LOX IMVI = test: Growth inhibition of human LOX IMVI cells incubated for 48 hrs by sulforhodamine B assay
Method in brief: (§2)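 NCI60 panel at the NCI Developmental Therapeutics Program. Only compounds active in the 10 µM screen went to dose-response testing. GI50, the concentration giving 50% of maximal inhibition of proliferation, and TGI, the concentration giving total growth inhibition, were derived from the dose-response curves.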

SW-620 = test: Growth inhibition of human SW-620 cells assessed as cell growth at 0.01 uM incubated for 48 hrs by sulforhodamine B assay relative to control; settings: read-out: Activity
MDA-MB-231 = test: Growth inhibition of human MDA-MB-231 cells assessed as cell growth at 0.1 uM incubated for 48 hrs by sulforhodamine B assay relative to control; settings: read-out: Activity
BT-549 = test: Growth inhibition of human BT-549 cells assessed as cell growth at 100 uM incubated for 48 hrs by sulforhodamine B assay relative to control; settings: read-out: Activity
SF-268 = test: Growth inhibition of human SF-268 cells assessed as cell growth at 100 uM incubated for 48 hrs by sulforhodamine B assay relative to control; settings: read-out: Activity
RPMI-8226 = test: Growth inhibition of human RPMI-8226 cells assessed as cell growth at 0.01 uM incubated for 48 hrs by sulforhodamine B assay relative to control; settings: read-out: Activity
A498 [4] = test: Growth inhibition of human A498 cells assessed as cell growth at 1 uM incubated for 48 hrs by sulforhodamine B assay relative to control; settings: read-out: Activity; method in brief: as §1
NCI-H460 = test: Growth inhibition of human NCI-H460 cells assessed as cell growth at 1 uM incubated for 48 hrs by sulforhodamine B assay relative to control; settings: read-out: Activity
SK-MEL-2 = test: Growth inhibition of human SK-MEL-2 cells incubated for 48 hrs by sulforhodamine B assay
Method in brief: (§3)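 NCI DTP 60-line human tumour panel. Dose-response curves were run only for ligands active in the initial 10 µM screen. GI50 (concentration giving 50% of maximal inhibition of proliferation) and TGI (concentration giving total growth inhibition) were derived from these curves.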

NCI-H322M = test: Growth inhibition of human NCI-H322M cells assessed as cell growth at 100 uM incubated for 48 hrs by sulforhodamine B assay relative to control; settings: read-out: Activity
MCF7 = test: Growth inhibition of human MCF7 cells assessed as cell growth at 0.1 uM incubated for 48 hrs by sulforhodamine B assay relative to control; settings: read-out: Activity
RXF 393 = test: Growth inhibition of human RXF 393 cells assessed as cell growth at 0.1 uM incubated for 48 hrs by sulforhodamine B assay relative to control; settings: read-out: Activity
SNB-75 = test: Growth inhibition of human SNB-75 cells assessed as cell growth at 1 uM incubated for 48 hrs by sulforhodamine B assay relative to control; settings: read-out: Activity
SF-295 [5] = test: Growth inhibition of human SF-295 cells assessed as cell growth at 100 uM incubated for 48 hrs by sulforhodamine B assay relative to control; settings: read-out: Activity
HCT-15 = test: Growth inhibition of human HCT-15 cells assessed as cell growth at 0.1 uM incubated for 48 hrs by sulforhodamine B assay relative to control; settings: read-out: Activity
ACHN = test: Growth inhibition of human ACHN cells assessed as cell growth at 0.1 uM incubated for 48 hrs by sulforhodamine B assay relative to control; settings: read-out: Activity
SF-539 [6] = test: Growth inhibition of human SF-539 cells assessed as cell growth at 100 uM incubated for 48 hrs by sulforhodamine B assay relative to control; settings: read-out: Activity
Hs-578T = test: Growth inhibition of human Hs-578T cells assessed as cell growth at 1 uM incubated for 48 hrs by sulforhodamine B assay relative to control; settings: read-out: Activity
COLO 205 = test: Growth inhibition of human COLO 205 cells incubated for 48 hrs by sulforhodamine B assay; method in brief: as §1
SF-295 [7] = test: Growth inhibition of human SF-295 cells incubated for 48 hrs by sulforhodamine B assay; method in brief: as §3
HT-29 = test: Growth inhibition of human HT-29 cells incubated for 48 hrs by sulforhodamine B assay; method in brief: as §2
SR = test: Growth inhibition of human SR cells assessed as cell growth at 100 uM incubated for 48 hrs by sulforhodamine B assay relative to control; settings: read-out: Activity
HOP-62 = test: Growth inhibition of human HOP-62 cells assessed as cell growth at 0.01 uM incubated for 48 hrs by sulforhodamine B assay relative to control; settings: read-out: Activity
SF-539 [8] = test: Growth inhibition of human SF-539 cells assessed as cell growth at 1 uM incubated for 48 hrs by sulforhodamine B assay relative to control; settings: read-out: Activity
SN12C [9] = test: Growth inhibition of human SN12C cells incubated for 48 hrs by sulforhodamine B assay; settings: for CC50: read-out: LC50 (the source's name); method in brief: as §3
KM12 = test: Growth inhibition of human KM12 cells assessed as cell growth at 0.01 uM incubated for 48 hrs by sulforhodamine B assay relative to control; settings: read-out: Activity
PC-3 = test: Growth inhibition of human PC-3 cells assessed as cell growth at 1 uM incubated for 48 hrs by sulforhodamine B assay relative to control; settings: read-out: Activity
NCI-H23 = test: Growth inhibition of human NCI-H23 cells incubated for 48 hrs by sulforhodamine B assay; method in brief: as §2
UACC-62 = test: Growth inhibition of human UACC-62 cells assessed as cell growth at 100 uM incubated for 48 hrs by sulforhodamine B assay relative to control; settings: read-out: Activity

CCc1ccccc1NC(=O)c1sc2nc3c(cc2c1N)C(=O)CCC3
growth at 1 µM (NCI/ADR-RES): 21%
growth at 0.1 µM (MDA-MB-435): 29%
growth at 100 µM (SN12C [1]): 22%
growth at 0.01 µM (SF-539 [2]): 92%
growth at 0.01 µM (A498 [3]): 80%
growth at 1 µM (SNB-19): 45%
GI50 (LOX IMVI): 645 nM
LC50 (LOX IMVI): > 100 µM
TGI (LOX IMVI): > 100 µM
growth at 0.01 µM (SW-620): 96%
growth at 0.1 µM (MDA-MB-231): 90%
growth at 100 µM (BT-549): 11%
growth at 100 µM (SF-268): 12%
growth at 0.01 µM (RPMI-8226): 100%
growth at 1 µM (A498 [4]): -14%
growth at 1 µM (NCI-H460): 9%
LC50 (SK-MEL-2): > 100 µM
TGI (SK-MEL-2): > 100 µM
growth at 100 µM (NCI-H322M): 23%
growth at 0.1 µM (MCF7): 83%
growth at 0.1 µM (RXF 393): 66%
growth at 1 µM (SNB-75): -8%
growth at 100 µM (SF-295 [5]): -2%
growth at 0.1 µM (HCT-15): 74%
growth at 0.1 µM (ACHN): 92%
growth at 100 µM (SF-539 [6]): -34%
growth at 1 µM (Hs-578T): 18%
GI50 (COLO 205): 252 nM
LC50 (concentration killing 50% of cells) (COLO 205): > 100 µM
TGI (COLO 205): 19.8 µM
GI50 (SF-295 [7]): 257 nM
LC50 (concentration killing 50% of cells) (SF-295 [7]): > 100 µM
TGI (SF-295 [7]): ≥ 100 µM
GI50 (HT-29): 372 nM
LC50 (HT-29): > 100 µM
TGI (HT-29): 29.5 µM
growth at 100 µM (SR): 2%
growth at 0.01 µM (HOP-62): 91%
growth at 1 µM (SF-539 [8]): 11%
GI50 (SN12C [9]): 676 nM
TGI (SN12C [9]): > 100 µM
CC50 (SN12C [9]): > 100 µM
growth at 0.01 µM (KM12): 100%

Cc1ccc(NC(=O)c2sc3nc4c(cc3c2N)C(=O)CCC4)cc1C
growth at 1 µM (NCI/ADR-RES): 39%
growth at 0.1 µM (MDA-MB-435): 60%
growth at 100 µM (SN12C [1]): 17%
growth at 0.01 µM (SF-539 [2]): 97%
growth at 0.01 µM (A498 [3]): 89%
growth at 1 µM (SNB-19): 37%
GI50 (LOX IMVI): 716 nM
LC50 (LOX IMVI): > 100 µM
TGI (LOX IMVI): > 100 µM
growth at 0.01 µM (SW-620): 99%
growth at 0.1 µM (MDA-MB-231): 95%
growth at 100 µM (BT-549): 42%
growth at 100 µM (SF-268): 14%
growth at 0.01 µM (RPMI-8226): 99%
growth at 1 µM (A498 [4]): -17%
growth at 1 µM (NCI-H460): 11%
GI50 (SK-MEL-2): 463 nM
LC50 (SK-MEL-2): > 100 µM
TGI (SK-MEL-2): > 100 µM
growth at 100 µM (NCI-H322M): 37%
growth at 0.1 µM (MCF7): 86%
growth at 0.1 µM (RXF 393): 82%
growth at 1 µM (SNB-75): -7%
growth at 100 µM (SF-295 [5]): 12%
growth at 0.1 µM (HCT-15): 90%
growth at 0.1 µM (ACHN): 95%
growth at 100 µM (SF-539 [6]): 7%
growth at 1 µM (Hs-578T): 16%
GI50 (COLO 205): 272 nM
LC50 (concentration killing 50% of cells) (COLO 205): ≥ 100 µM
TGI (COLO 205): 11.4 µM
GI50 (SF-295 [7]): 328 nM
LC50 (concentration killing 50% of cells) (SF-295 [7]): > 100 µM
TGI (SF-295 [7]): > 100 µM
GI50 (HT-29): 399 nM
LC50 (HT-29): > 100 µM
TGI (HT-29): ≥ 100 µM
growth at 100 µM (SR): -14%
growth at 0.01 µM (HOP-62): 89%
growth at 1 µM (SF-539 [8]): 21%
GI50 (SN12C [9]): 675 nM
TGI (SN12C [9]): > 100 µM
CC50 (SN12C [9]): > 100 µM
growth at 0.01 µM (KM12): 98%

CCc1cccc(C)c1NC(=O)c1sc2nc3c(cc2c1N)C(=O)CCC3
growth at 1 µM (NCI/ADR-RES): 33%
growth at 0.1 µM (MDA-MB-435): 71%
growth at 100 µM (SN12C [1]): -4%
growth at 0.01 µM (SF-539 [2]): 89%
growth at 0.01 µM (A498 [3]): 80%
growth at 1 µM (SNB-19): 47%
GI50 (LOX IMVI): 724 nM
LC50 (LOX IMVI): > 100 µM
TGI (LOX IMVI): > 100 µM
growth at 0.01 µM (SW-620): 97%
growth at 1 µM (PC-3): 31%
growth at 0.1 µM (MDA-MB-231): 100%
growth at 100 µM (SF-268): 5%
growth at 0.01 µM (RPMI-8226): 101%
growth at 1 µM (A498 [4]): -16%
growth at 1 µM (NCI-H460): 9%
growth at 100 µM (NCI-H322M): 21%
growth at 0.1 µM (MCF7): 90%
growth at 0.1 µM (RXF 393): 74%
GI50 (NCI-H23): 733 nM
LC50 (50% lethal concentration) (NCI-H23): > 100 µM
TGI (NCI-H23): > 100 µM
growth at 1 µM (SNB-75): -2%
growth at 100 µM (SF-295 [5]): 1%
growth at 0.1 µM (HCT-15): 92%
growth at 0.1 µM (ACHN): 97%
growth at 100 µM (UACC-62): 14%
growth at 100 µM (SF-539 [6]): 2%
growth at 1 µM (Hs-578T): 20%
GI50 (COLO 205): 278 nM
GI50 (SF-295 [7]): 276 nM
LC50 (concentration killing 50% of cells) (SF-295 [7]): > 100 µM
TGI (SF-295 [7]): > 100 µM
growth at 100 µM (SR): -18%
growth at 0.01 µM (HOP-62): 94%
growth at 1 µM (SF-539 [8]): 8%
GI50 (SN12C [9]): 10.4 nM
TGI (SN12C [9]): > 100 µM
CC50 (SN12C [9]): > 100 µM
growth at 0.01 µM (KM12): 96%

Source: ChEMBL document CHEMBL4715736, “Identification of anticancer agents based on the thieno[2,3-b]pyridine and 1H-pyrazole molecular scaffolds” (2016)
